The values below come from ChEMBL document CHEMBL4513216, “Probing the Open Global Health Chemical Diversity Library for Multistage-Active Starting Points for Next-Generation Antimalarials” (ACS Infect Dis, 2020).

SMILES strings stand for the structures.

A short description of the data set: Toxicity liver stage against HepG2, at 10uM. The format is cell-based. The arrangement: test concentration 10 uM, cell line HepG2-A16-CD81EGFP. Conditions: human, HepG2-A16-CD81EGFP cells; read-out: INHIBITION
The procedure, abridged:
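Uninfected HepG2-A16-CD81EGFP cells, 3 × 10^3 per well, 1536-well, plated on prespotted compound at 10 μM final, parasite-free screening media added to match infected plates; puromycin 10 μM positive, DMSO 0.5% negative; run in parallel with 48 h PbLuc assay at 37 °C, 5% CO2; viability by CellTiter-Glo luminescence, normalized to controls.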
As to `CS(=O)(=O)N1C[C@H](C(=O)Nc2cnccn2)C[C@H]2OCC[C@H]21`, the cytotoxicity at 10 µM was 10.7%.

With `CC(C)N(C)Cc1cn2c(n1)CN(C(=O)c1ccc[nH]1)CC2`, the cytotoxicity at 10 µM was -73.2%.

Turning to `Cc1nn(C)c(C)c1C(=O)NN1CCOCC1`, the cytotoxicity at 10 µM was 7.83%.

Take `CCOCC(O)CN1CCN(C(=O)C2CCC2)CC1` (stereo unspecified): the cytotoxicity at 10 µM was -11.8%.

`c1ccc2oc(CN3CCCCC3Cn3cncn3)nc2c1` (stereo unspecified): the cytotoxicity at 10 µM is -13.9%.

As for `Nc1nccc(C2CN(Cc3ccc(-c4ccccc4C(=O)O)o3)C2)n1`, the cytotoxicity at 10 µM was determined as 5%.

`COc1ccccc1CNC(=O)CN(C)C(C)c1ccncn1` (stereo unspecified): the cytotoxicity at 10 µM was -4.73%.

For the compound `N#Cc1c(F)cccc1Nc1cnn(CC(N)=O)c1`, the cytotoxicity at 10 µM amounted to 6.25%.

For the compound `CNC(=O)[C@@H]1C[C@@H](N)CN1C(=O)CCSCc1ccc(F)cc1`, the cytotoxicity at 10 µM is -17.6%.

With `COc1cccc(C2c3c(n[nH]c3C)N=C3COC(=O)C32)c1OC` (stereo unspecified), the cytotoxicity at 10 µM was -5.34%.

Consider `CN(Cc1noc2c1CCCC2)C(=O)C1Cc2ccccc2CN1C` (stereo unspecified), for which the cytotoxicity at 10 µM worked out at 4.74%.

Consider `c1ccc(CN2CCCC2)c(CNc2cncc3nnnn23)c1`, for which the cytotoxicity at 10 µM is 0.351%.

`N#Cc1cccc(OCc2ccoc2C(=O)N2CCCCC2)c1`: the cytotoxicity at 10 µM was -6.57%.

Consider `CNC(=O)C1CCCCN1C(=O)c1cn(CCOC)c2ccccc12` (stereo unspecified), for which the cytotoxicity at 10 µM was -0.408%.

For `Cc1nc(C2CCCN2Cc2nc(C3CC3)no2)no1` (stereo unspecified), the cytotoxicity at 10 µM was -12.7%.

In the case of `CC(C)c1ccc(CN2C(=O)C3(CCNCC3)Nc3ccccc32)cc1`, the cytotoxicity at 10 µM is -9.81%.

Regarding `CC(C)(C)c1cn2nc(N3CCCC3Cn3cncn3)sc2n1` (stereo unspecified), the cytotoxicity at 10 µM was 1.43%.

For the compound `O=C(NCc1cn2cccnc2n1)C1CC(=O)N(Cc2cccnc2)C1` (stereo unspecified), the cytotoxicity at 10 µM is -3.23%.

Turning to `Cc1ccc(CN2CC[C@@H](NS(C)(=O)=O)[C@@H]2Cc2ccncc2)o1`, the cytotoxicity at 10 µM is -3.18%.

Regarding `CCc1nsc(NC2CCCn3nc(CC)nc32)n1` (stereo unspecified), the cytotoxicity at 10 µM was 16.2%.

Take `Cc1ccc(CC(=O)N2CCn3cc(Cn4cncn4)nc3C2)cc1`: the cytotoxicity at 10 µM is -138%.

Take `CC(C)(C)c1nnc(CN2CCN(CC(O)c3ccccc3)CC2)o1` (stereo unspecified): the cytotoxicity at 10 µM is -12.8%.

Turning to `CN1CCN(C2CCN(Cc3cn4ccccc4n3)CC2)C1=O`, the cytotoxicity at 10 µM worked out at 19.1%.

As to `CN(C)Cc1nc(C(=O)N2CCCC(COc3ccc(F)cc3)C2)cs1` (stereo unspecified), the cytotoxicity at 10 µM is -6.09%.

Turning to `CNC(=O)Cc1ccc(NC(=O)NCC(C)c2ncc(C)s2)cc1` (stereo unspecified), the cytotoxicity at 10 µM was -14.4%.

Regarding `CCOCCN1CCN(C=C2NN=C(c3occc3C)O2)CC1`, the cytotoxicity at 10 µM is -50.4%.

In the case of `Cc1nc(-c2c(-c3ccccc3)ncn2[C@H]2C[C@@H](C(=O)O)N(C)C2)co1`, the cytotoxicity at 10 µM was determined as 0.024%.

For `Cc1nc(C2CCCN2C(=O)CNS(C)(=O)=O)no1` (stereo unspecified), the cytotoxicity at 10 µM came to 17.1%.

Consider `CCn1c(C)cc(C(=O)N2CCc3nnc(N)cc3C2)c1C`, for which the cytotoxicity at 10 µM was -12.2%.

On to `Cc1noc(C2CCCN(C(=O)c3ccc(N(C)C)nc3)C2)n1` (stereo unspecified), for which the cytotoxicity at 10 µM was -4.69%.

On to `Cc1nocc1C(=O)N1CCOC2(COCCN(C(C)C)C2)C1` (stereo unspecified), for which the cytotoxicity at 10 µM came to 10%.

As for `COC[C@@]12CCC[C@@H]1CN(C(=O)N1CCCC1)C2`, the cytotoxicity at 10 µM is 7.9%.

For the compound `CCC(CNC(=O)N1CCOCC2(CCOCC2)C1)c1ccccc1` (stereo unspecified), the cytotoxicity at 10 µM came to 5.17%.

Take `CN1CCN(Cc2noc(CCc3nc(-c4ccccc4)no3)n2)CC1`: the cytotoxicity at 10 µM was found to be 6.41%.

Regarding `CCCc1cncnc1N1CCC(NCc2ccc(O)cc2)CC1`, the cytotoxicity at 10 µM was found to be 3.8%.

Turning to `Cc1nnc(N2C[C@H](C(=O)NCc3ccco3)[C@@H]3CCO[C@@H]3C2)s1`, the cytotoxicity at 10 µM amounted to 8.5%.

In the case of `Cc1nnc(SC2CCc3ccccc3NC2=O)n1C` (stereo unspecified), the cytotoxicity at 10 µM is -1.31%.

For `CN(CC(N)=O)C(=O)c1csc(Br)c1`, the cytotoxicity at 10 µM is 3%.

Take `N#Cc1cccc(CNC(=O)Nc2cccnc2N2CCCC2)c1`: the cytotoxicity at 10 µM was -15.5%.

For `CCC(OC)C(=O)N1CCc2nc(NC)nc(C(=O)N3CCCC3)c2C1` (stereo unspecified), the cytotoxicity at 10 µM was -18.3%.

With `CC(C)NC(=O)CNC(=O)OC(C)(C)C`, the cytotoxicity at 10 µM worked out at 9.39%.

In the case of `CN(C)c1ncc(-c2cc(C(=O)NCCC#N)n(CC3CC3)c2)cn1`, the cytotoxicity at 10 µM was 1.29%.

On to `O=C(c1cc2c(s1)CCCC2)N1CCCC1Cn1cccn1` (stereo unspecified), for which the cytotoxicity at 10 µM was -11.9%.

Regarding `CN(C)C(=O)CN1C[C@H]2CC[C@@H](C1)N(C(=O)Cc1ccccc1Cl)C2`, the cytotoxicity at 10 µM is -11.2%.

As to `CNC(=O)[C@@H]1COC[C@H]2CN(C(=O)c3cccc(OC)c3)C[C@H]21`, the cytotoxicity at 10 µM worked out at 12.2%.

For the compound `Cc1nc(C(=O)N2CCN(c3ccc(Cl)c(Cl)c3)CC2)cs1`, the cytotoxicity at 10 µM stood at 2.35%.

Consider `Cc1nccn1-c1cncc(C2CCCN2Cc2cccnc2)n1` (stereo unspecified), for which the cytotoxicity at 10 µM is -20.4%.

Consider `CCOC(=O)CC(c1ccc(OC)c(OC)c1)c1c(O)n[nH]c1C` (stereo unspecified), for which the cytotoxicity at 10 µM was found to be 1.64%.

`Cc1nc(C)n(CC2CCCN2CCOc2ccccc2C#N)n1` (stereo unspecified): the cytotoxicity at 10 µM is -4.17%.

With `CC(C)OCCC(=O)Nc1ncn(CC(=O)N2CCCCCC2)n1`, the cytotoxicity at 10 µM was -1.61%.

On to `CC1CCc2nn(CCNC(=O)c3cccs3)c(=O)cc2C1` (stereo unspecified), for which the cytotoxicity at 10 µM stood at 17%.

Regarding `COc1ccc2c(c1)Cc1c-2nc(N)c(C#N)c1C1CCOC1` (stereo unspecified), the cytotoxicity at 10 µM was found to be 24.4%.

With `CCNC(=O)C1CCN(Cn2nc(-c3ccc(F)cc3)oc2=O)CC1`, the cytotoxicity at 10 µM was -4.71%.

Regarding `CCCN(CC(=O)OC)S(=O)(=O)c1cnc2c(c1)c(C)nn2C`, the cytotoxicity at 10 µM is -2.61%.

As for `c1cc(CCNc2ncnc3c2CCN(Cc2ccoc2)CC3)ccn1`, the cytotoxicity at 10 µM was determined as 9.08%.

`Cc1cc(C(=O)N2C[C@@H]3COC[C@]3(CN(C)C)C2)sc1C`: the cytotoxicity at 10 µM was -146%.

Consider `COc1ccccc1OCC(=O)NS(=O)(=O)c1cc(F)ccc1F`, for which the cytotoxicity at 10 µM was -9.18%.

As to `COC(=O)c1ccc(CNC(=O)Cc2csc(C(C)=O)c2)cc1`, the cytotoxicity at 10 µM came out at 5.03%.

Turning to `CC(O)(CNC(=O)c1cccnc1-n1cccn1)c1ccsc1` (stereo unspecified), the cytotoxicity at 10 µM worked out at 2.38%.

For `COCCCN1CC2(CCN(Cc3cc(C(C)C)no3)CC2)CC1=O`, the cytotoxicity at 10 µM was -3.79%.

Turning to `CCc1nc(CN2CCN(CC(O)c3ccccc3)CC2)no1` (stereo unspecified), the cytotoxicity at 10 µM was -15.3%.

On to `CCC(CCNCc1cnc(C2CCC2)s1)N1CCCC1=O` (stereo unspecified), for which the cytotoxicity at 10 µM was -3.13%.

Consider `COc1ccc(OC2CCN(C(=O)c3cnc(C)s3)CC2)cc1`, for which the cytotoxicity at 10 µM was -18%.

With `Cc1noc(C)c1CNC(=O)NCCC(=O)N1CCCc2ccccc21`, the cytotoxicity at 10 µM was -0.353%.

For the compound `CCCc1noc(CN(C)C(=O)C2COc3ccccc3C2)n1` (stereo unspecified), the cytotoxicity at 10 µM is -7.01%.

Take `FC(F)(F)c1nc(C2CCCNC2)no1` (stereo unspecified): the cytotoxicity at 10 µM was 5.25%.

Regarding `COCc1nc(C(=O)N2CCCC(n3cccn3)C2)cs1` (stereo unspecified), the cytotoxicity at 10 µM is -7.42%.

For `CCSc1ccc(NC(=O)NC(C)c2c(C)nn(C)c2C)cn1` (stereo unspecified), the cytotoxicity at 10 µM is -2.6%.

For the compound `Cc1ccc2oc(SCC(=O)NC(C)(C)C)nc2n1`, the cytotoxicity at 10 µM was -0.3%.

For the compound `Cc1nn(C)c(N(C)C)c1CNCc1cccc(Br)c1`, the cytotoxicity at 10 µM is -7.98%.

Turning to `CCCS(=O)(=O)c1ncc(CN2CCC(C)CC2)n1CC1CCCO1` (stereo unspecified), the cytotoxicity at 10 µM is -5.12%.
